From ChEMBL document CHEMBL1143175, “Inactivation of human neutrophil elastase by 1,2,5-thiadiazolidin-3-one 1,1 dioxide-based sulfonamides” (Bioorg Med Chem, 2008)
The source made the active and inactive calls. No cut-off for these calls is given here.

How the values were obtained:
[1] = biological target: T1, Neutrophil elastase (Homo sapiens) (UniProt P08246); assay: Inhibition of human neutrophil elastase; details: TDE = time-dependent effect
T1 sequence (whole entry): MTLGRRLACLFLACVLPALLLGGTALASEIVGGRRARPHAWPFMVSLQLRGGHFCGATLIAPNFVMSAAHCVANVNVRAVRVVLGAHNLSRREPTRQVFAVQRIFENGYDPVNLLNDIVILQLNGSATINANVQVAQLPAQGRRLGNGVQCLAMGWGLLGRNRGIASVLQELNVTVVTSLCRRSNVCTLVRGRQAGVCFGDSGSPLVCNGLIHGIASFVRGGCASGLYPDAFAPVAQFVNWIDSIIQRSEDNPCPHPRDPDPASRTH
Method in brief: (§1)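 Human neutrophil elastase, progress curve method: 10 nM enzyme added to inhibitor plus 105 µM MeOSuc-Ala-Ala-Pro-Val p-nitroanilide in 0.1 M HEPES/0.5 M NaCl, pH 7.25, 2.5% DMSO. Absorbance followed at 410 nm for 10 min and fitted to the progress curve equation. Apparent second-order constants kinact/KI determined in duplicate.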

[2] = biological target: T2, Cathepsin G (Homo sapiens) (UniProt P08311); assay: Ratio of Kinact to KI for human cathepsin G
T2 sequence (whole entry): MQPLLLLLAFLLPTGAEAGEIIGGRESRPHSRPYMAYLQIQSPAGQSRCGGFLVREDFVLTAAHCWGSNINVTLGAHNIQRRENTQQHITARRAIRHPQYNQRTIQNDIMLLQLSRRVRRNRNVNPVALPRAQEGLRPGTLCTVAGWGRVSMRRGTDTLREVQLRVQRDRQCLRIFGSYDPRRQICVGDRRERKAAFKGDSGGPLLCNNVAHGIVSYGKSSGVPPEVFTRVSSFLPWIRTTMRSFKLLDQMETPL
Method in brief: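 Neutrophil cathepsin G incubated with inhibitor at an [I]/[E] ratio of 250 for 30 min. Substrate N-succinyl-Ala-Ala-Pro-Phe p-nitroanilide (85 mM stock in DMSO) then added, and absorbance monitored at 410 nm for 10 min.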

[3] = biological target: T3, Myeloblastin (Homo sapiens) (UniProt P24158); assay: Ratio of Kinact to KI for human PR3
T3 sequence (whole entry): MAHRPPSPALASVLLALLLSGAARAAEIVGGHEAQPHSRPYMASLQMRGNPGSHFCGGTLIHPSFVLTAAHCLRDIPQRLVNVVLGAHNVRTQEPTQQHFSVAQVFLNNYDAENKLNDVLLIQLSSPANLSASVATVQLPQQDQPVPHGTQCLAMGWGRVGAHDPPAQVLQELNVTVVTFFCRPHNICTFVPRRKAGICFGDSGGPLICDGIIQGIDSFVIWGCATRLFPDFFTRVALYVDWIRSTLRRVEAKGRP
Method in brief: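 Human proteinase 3 (34.5 nM final) with inhibitor (8.6 µM final) and Boc-Ala-Ala-NVa-SBzl plus 5,5′-dithio-bis(2-nitrobenzoic acid) in 0.1 M HEPES/0.5 M NaCl, pH 7.25. Absorbance change monitored at 410 nm for 2 min; inhibitor:enzyme ratio 250.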

[4] = species: Bos taurus; assay: Inhibition of bovine trypsin; details: TDE = time-dependent effect
Method in brief: (§2)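 Incubation method: bovine trypsin (5 µM final) incubated with excess inhibitor (0.125 mM final) in 0.025 M phosphate/0.1 M NaCl, pH 7.51, 1% DMSO, in a constant temperature bath. Aliquots taken over time, residual activity read with N-p-tosyl-Gly-Pro-Lys p-nitroanilide at 410 nm for 60 s. kobs from ln(v/v0) versus time, mean of two determinations, reported as kobs/[I].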

[5] = biological target: T1, Neutrophil elastase (Homo sapiens); assay: Ratio of Kinact to KI for human neutrophil elastase; method in brief: as §1
[6] = species: Bos taurus; assay: Ratio of Kobs to [I] for bovine trypsin; method in brief: as §2

SMILES	Activity [1]	Activity [2]	Activity [3]	Activity [4]	Ratio [5]	Ratio [6]
CCCC1C(=O)N(CS(=O)(=O)N[C@@H](CCCCNC(=O)OCc2ccccc2)C(=O)OC)S(=O)(=O)N1C (some centres undefined)	tde	inactive	inactive	tde	6900 M⁻¹ s⁻¹	
CCCC1C(=O)N(CS(=O)(=O)N[C@@H](CO)C(=O)OC)S(=O)(=O)N1C (some centres undefined)	tde	inactive	inactive	tde	1100 M⁻¹ s⁻¹	12
CCCC1C(=O)N(CS(=O)(=O)N[C@@H](CCCCN)C(=O)OC)S(=O)(=O)N1C (some centres undefined)	tde	inactive	inactive	tde	12900 M⁻¹ s⁻¹	
CCCC1C(=O)N(CS(=O)(=O)N[C@H](Cc2ccccc2)C(=O)OC)S(=O)(=O)N1C (some centres undefined)	tde	inactive	inactive	tde	9760 M⁻¹ s⁻¹	
CCCC1C(=O)N(CS(=O)(=O)N[C@@H](C)C(=O)OC)S(=O)(=O)N1C (some centres undefined)	tde	inactive	inactive	tde	1050 M⁻¹ s⁻¹	
CCCC1C(=O)N(CS(=O)(=O)N[C@@H](Cc2ccccc2)C(=O)OC)S(=O)(=O)N1C (some centres undefined)	tde	inactive	inactive	tde	41800 M⁻¹ s⁻¹	50
CCCC1C(=O)N(CS(=O)(=O)N[C@@H](COCc2ccccc2)C(=O)OC)S(=O)(=O)N1C (some centres undefined)	tde	inactive	inactive	tde	16900 M⁻¹ s⁻¹	60
CCCC1C(=O)N(CS(=O)(=O)N[C@@H](CCC)C(=O)OC)S(=O)(=O)N1C (some centres undefined)	tde	inactive	inactive	tde	34600 M⁻¹ s⁻¹	19
